# According to ChEMBL document CHEMBL2016531, “Identification of NAE Inhibitors Exhibiting Potent Activity in Leukemia Cells: Exploring the Structural Determinants of NAE Specificity” (ACS Med Chem Lett, 2011):
# Active and inactive are the calls of the source. The rule behind the calls is not given here.
# Key:
# Homo sapiens [1] = species on record: Homo sapiens; assay: Inhibition of human recombinant UAE assessed as inhibition of UbcH6-Ub complex formation at 0.001 to 10 uM after 1.5 hrs by Western blot analysis
# Summary of the method: (§1)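 Cell-free gel assay. Purified human recombinant E1 incubated with its matching Ub/Ubl and E2 in 50 mM HEPES pH 7.4, 5 mM MgCl2, 1–20 μM ATP. Inhibitor at 0, 0.001, 0.01, 0.1, 1 or 10 μM, 1.5 h at room temperature. Products resolved by SDS-PAGE, immunoblotted and detected by ECL; densitometry used for semiquantitation.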
# [2] = target: SUMO-activating enzyme (Homo sapiens) (UniProt Q9UBE0+Q9UBT2); assay: Inhibition of human recombinant SAE1/2 assessed as inhibition of SUMO1-UbcH9 complex formation at 0.001 to 10 uM after 1.5 hrs by Western blot analysis; format: protein-complex assay; summary of the method: as §1
# Homo sapiens [3] = species on record: Homo sapiens; assay: Inhibition of human recombinant NAE assessed as inhibition of NEDD8-UbcH12 complex formation at 1 nM after 1.5 hrs by Western blot analysis; summary of the method: as §1
# [4] = target: T1, NEDD8-activating enzyme E1 catalytic subunit (Homo sapiens) (UniProt Q8TBC4); assay: Inhibition of UBA3-mediated NEDD8 activation at […] after 1.5 hrs by Western blot analysis
# T1 sequence (whole entry): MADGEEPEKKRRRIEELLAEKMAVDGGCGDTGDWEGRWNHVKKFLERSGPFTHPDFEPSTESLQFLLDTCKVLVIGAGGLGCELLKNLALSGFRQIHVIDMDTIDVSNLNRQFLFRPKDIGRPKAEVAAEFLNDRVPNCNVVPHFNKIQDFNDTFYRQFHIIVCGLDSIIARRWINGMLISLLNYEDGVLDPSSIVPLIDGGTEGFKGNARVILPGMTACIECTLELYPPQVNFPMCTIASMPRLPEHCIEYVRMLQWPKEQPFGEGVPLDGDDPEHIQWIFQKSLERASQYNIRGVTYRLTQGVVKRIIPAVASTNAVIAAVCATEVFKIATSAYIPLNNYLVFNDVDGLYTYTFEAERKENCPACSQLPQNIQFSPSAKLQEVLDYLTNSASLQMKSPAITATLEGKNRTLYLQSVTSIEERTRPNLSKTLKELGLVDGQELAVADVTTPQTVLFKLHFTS
# [5] = target: T2, NEDD8-activating enzyme E1 regulatory subunit (Homo sapiens) (UniProt Q13564); assay: Inhibition of APPBP1-mediated NEDD8 activation at […] after 1.5 hrs by Western blot analysis
# T2 sequence (whole entry): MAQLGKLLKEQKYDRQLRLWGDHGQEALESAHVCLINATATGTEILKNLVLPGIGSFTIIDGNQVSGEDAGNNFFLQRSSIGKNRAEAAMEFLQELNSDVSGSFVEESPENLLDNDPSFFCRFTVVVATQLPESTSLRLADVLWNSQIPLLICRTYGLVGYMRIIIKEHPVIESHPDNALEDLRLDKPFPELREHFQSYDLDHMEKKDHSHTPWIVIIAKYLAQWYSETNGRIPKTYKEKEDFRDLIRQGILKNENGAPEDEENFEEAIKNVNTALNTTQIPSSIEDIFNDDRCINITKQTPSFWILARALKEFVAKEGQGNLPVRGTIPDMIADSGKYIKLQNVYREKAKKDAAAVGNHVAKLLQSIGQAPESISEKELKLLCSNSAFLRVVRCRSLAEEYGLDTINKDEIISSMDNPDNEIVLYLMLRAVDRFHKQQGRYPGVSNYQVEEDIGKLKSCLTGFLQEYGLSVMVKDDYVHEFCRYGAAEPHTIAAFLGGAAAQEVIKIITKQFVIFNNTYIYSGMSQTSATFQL
# [6] = target: Tyrosine-protein kinase ABL1 (Homo sapiens) (UniProt P00519); assay: Inhibition of ABL assessed as remaining activity at 0.1 uM by radiolabeled kinase assay relative to control
# [7] = target: Death-associated protein kinase 1 (Homo sapiens) (UniProt P53355); assay: Inhibition of DAPK1 assessed as remaining activity at 0.1 uM by radiolabeled kinase assay relative to control
# Death-associated protein kinase 1 (Homo sapiens), sequence (P53355 whole entry, looked up): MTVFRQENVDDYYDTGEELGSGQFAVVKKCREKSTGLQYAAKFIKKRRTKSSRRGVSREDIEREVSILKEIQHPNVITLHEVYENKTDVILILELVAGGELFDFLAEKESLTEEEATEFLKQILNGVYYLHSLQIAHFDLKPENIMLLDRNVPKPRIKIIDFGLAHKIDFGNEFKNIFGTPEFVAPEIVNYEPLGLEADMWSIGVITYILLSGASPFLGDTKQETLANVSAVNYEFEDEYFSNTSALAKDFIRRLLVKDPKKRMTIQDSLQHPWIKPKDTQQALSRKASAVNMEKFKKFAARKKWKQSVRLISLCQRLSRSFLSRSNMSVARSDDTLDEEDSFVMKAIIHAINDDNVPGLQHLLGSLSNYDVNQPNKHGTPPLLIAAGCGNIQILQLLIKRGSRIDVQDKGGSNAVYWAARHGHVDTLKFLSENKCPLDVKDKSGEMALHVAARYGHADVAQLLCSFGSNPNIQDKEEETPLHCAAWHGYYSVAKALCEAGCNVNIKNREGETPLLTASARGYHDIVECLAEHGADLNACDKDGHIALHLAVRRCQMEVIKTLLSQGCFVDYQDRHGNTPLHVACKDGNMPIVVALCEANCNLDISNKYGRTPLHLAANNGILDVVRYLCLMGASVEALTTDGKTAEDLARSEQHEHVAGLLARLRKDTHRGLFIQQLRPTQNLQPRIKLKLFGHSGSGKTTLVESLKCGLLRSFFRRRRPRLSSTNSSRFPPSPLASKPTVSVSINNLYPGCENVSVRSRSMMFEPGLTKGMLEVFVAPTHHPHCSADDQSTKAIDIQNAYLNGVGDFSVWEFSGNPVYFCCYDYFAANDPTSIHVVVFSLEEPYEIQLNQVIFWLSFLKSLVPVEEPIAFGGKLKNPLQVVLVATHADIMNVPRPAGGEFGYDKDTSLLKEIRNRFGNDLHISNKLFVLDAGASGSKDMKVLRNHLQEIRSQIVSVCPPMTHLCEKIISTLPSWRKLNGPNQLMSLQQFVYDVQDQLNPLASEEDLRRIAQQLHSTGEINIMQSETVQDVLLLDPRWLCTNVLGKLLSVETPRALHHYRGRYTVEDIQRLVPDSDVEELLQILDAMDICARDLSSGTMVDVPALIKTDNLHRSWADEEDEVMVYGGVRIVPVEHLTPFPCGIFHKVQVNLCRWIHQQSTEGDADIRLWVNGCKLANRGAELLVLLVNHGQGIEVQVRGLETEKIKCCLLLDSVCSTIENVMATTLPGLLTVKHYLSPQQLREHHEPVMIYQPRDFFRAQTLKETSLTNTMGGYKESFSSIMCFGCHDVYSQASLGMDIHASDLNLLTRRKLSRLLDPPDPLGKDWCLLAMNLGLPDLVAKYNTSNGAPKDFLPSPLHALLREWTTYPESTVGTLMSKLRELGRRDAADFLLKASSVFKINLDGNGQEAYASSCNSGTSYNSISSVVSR
# [8] = target: Insulin-like growth factor 1 receptor (Homo sapiens) (UniProt P08069); assay: Inhibition of IGF1R assessed as remaining activity at 0.1 uM by radiolabeled kinase assay relative to control
# Insulin-like growth factor 1 receptor (Homo sapiens), sequence (P08069 31-736 limits assumed): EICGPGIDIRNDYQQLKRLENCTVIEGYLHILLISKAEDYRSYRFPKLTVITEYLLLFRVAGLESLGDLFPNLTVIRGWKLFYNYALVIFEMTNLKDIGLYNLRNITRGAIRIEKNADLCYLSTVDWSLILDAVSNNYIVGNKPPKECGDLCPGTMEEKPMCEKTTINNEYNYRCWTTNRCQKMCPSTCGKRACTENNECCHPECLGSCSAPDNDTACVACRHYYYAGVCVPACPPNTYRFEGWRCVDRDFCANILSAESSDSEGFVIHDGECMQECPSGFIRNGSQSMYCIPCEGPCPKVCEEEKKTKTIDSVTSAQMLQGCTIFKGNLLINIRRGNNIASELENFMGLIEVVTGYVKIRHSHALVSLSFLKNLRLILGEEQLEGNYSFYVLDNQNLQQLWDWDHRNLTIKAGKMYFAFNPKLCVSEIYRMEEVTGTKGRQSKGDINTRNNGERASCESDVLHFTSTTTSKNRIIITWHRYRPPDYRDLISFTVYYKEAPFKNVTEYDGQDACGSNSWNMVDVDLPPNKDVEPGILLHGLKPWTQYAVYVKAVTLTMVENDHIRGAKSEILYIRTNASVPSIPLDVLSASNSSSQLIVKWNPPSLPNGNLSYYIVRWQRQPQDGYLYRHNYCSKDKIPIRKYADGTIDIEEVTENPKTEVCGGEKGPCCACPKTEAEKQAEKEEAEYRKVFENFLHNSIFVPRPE
# Insulin-like growth factor 1 receptor (Homo sapiens), sequence (P08069 741-1367 limits assumed): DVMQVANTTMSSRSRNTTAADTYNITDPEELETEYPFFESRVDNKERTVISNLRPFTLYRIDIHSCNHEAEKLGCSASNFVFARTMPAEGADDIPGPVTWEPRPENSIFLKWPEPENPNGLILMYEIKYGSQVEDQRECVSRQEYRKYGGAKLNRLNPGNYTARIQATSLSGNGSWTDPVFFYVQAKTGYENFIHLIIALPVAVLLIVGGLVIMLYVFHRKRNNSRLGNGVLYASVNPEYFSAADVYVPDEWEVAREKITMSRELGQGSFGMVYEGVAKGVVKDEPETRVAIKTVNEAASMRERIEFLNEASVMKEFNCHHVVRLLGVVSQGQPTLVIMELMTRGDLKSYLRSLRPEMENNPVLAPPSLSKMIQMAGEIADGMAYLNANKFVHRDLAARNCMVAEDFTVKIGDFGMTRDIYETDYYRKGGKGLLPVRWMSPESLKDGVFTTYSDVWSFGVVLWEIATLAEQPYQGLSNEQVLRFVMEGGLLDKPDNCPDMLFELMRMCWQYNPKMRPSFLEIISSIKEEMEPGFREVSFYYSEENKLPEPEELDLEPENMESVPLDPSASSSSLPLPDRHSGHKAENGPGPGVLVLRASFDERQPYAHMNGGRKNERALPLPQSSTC
# [9] = target: Tyrosine-protein kinase JAK1 (Homo sapiens) (UniProt P23458); assay: Inhibition of JAK1 assessed as remaining activity at 0.1 uM by radiolabeled kinase assay relative to control
# Tyrosine-protein kinase JAK1 (Homo sapiens), sequence (P23458 whole entry): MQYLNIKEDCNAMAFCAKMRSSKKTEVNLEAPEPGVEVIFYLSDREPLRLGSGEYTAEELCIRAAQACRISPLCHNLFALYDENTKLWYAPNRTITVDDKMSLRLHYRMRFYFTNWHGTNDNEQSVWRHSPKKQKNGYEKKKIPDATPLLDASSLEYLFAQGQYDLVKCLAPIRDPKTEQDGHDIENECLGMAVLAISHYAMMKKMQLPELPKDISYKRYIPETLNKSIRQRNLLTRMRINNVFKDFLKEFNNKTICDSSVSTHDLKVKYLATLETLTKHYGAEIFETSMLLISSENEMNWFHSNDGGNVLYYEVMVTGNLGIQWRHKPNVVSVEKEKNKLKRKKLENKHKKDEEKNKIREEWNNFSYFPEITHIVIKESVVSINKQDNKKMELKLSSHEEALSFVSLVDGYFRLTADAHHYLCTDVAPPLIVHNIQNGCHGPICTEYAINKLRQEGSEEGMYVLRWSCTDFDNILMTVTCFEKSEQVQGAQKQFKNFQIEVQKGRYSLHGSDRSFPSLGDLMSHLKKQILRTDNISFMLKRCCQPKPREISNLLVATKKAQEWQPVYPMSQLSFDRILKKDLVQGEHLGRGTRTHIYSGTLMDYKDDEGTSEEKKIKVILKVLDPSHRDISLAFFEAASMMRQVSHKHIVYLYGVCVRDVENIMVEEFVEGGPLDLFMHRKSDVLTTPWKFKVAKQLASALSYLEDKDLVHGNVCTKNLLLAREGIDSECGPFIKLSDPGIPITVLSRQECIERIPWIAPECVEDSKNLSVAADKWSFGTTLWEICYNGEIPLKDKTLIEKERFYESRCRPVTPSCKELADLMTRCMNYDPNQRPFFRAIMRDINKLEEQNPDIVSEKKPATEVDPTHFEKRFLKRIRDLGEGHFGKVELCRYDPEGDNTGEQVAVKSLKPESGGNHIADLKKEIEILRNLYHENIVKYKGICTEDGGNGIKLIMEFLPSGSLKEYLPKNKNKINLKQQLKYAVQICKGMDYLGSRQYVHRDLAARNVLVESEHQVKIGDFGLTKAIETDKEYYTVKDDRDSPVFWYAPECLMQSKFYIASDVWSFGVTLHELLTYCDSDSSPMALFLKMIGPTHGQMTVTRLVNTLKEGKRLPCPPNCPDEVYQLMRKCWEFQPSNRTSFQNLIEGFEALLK
# [10] = target: Dual specificity mitogen-activated protein kinase kinase 1 (Homo sapiens) (UniProt Q02750); assay: Inhibition of MEK1 assessed as remaining activity at 0.1 uM by radiolabeled kinase assay relative to control
# Dual specificity mitogen-activated protein kinase kinase 1 (Homo sapiens), sequence (Q02750 whole entry): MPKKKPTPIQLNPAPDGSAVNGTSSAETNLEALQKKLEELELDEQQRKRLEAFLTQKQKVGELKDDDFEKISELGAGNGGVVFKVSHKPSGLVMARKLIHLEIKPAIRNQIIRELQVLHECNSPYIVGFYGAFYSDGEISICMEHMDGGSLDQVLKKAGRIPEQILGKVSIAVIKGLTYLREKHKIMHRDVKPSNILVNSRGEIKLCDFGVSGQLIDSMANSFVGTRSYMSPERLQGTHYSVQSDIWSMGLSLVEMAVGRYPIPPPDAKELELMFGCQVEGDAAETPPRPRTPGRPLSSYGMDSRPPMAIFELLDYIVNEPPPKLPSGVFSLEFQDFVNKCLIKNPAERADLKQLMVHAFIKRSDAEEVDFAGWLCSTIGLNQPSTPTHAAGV
# [11] = target: High affinity nerve growth factor receptor (Homo sapiens) (UniProt P04629); assay: Inhibition of TRKA assessed as remaining activity at 0.1 uM by radiolabeled kinase assay relative to control
# High affinity nerve growth factor receptor (Homo sapiens), sequence (P04629 33-796 limits assumed): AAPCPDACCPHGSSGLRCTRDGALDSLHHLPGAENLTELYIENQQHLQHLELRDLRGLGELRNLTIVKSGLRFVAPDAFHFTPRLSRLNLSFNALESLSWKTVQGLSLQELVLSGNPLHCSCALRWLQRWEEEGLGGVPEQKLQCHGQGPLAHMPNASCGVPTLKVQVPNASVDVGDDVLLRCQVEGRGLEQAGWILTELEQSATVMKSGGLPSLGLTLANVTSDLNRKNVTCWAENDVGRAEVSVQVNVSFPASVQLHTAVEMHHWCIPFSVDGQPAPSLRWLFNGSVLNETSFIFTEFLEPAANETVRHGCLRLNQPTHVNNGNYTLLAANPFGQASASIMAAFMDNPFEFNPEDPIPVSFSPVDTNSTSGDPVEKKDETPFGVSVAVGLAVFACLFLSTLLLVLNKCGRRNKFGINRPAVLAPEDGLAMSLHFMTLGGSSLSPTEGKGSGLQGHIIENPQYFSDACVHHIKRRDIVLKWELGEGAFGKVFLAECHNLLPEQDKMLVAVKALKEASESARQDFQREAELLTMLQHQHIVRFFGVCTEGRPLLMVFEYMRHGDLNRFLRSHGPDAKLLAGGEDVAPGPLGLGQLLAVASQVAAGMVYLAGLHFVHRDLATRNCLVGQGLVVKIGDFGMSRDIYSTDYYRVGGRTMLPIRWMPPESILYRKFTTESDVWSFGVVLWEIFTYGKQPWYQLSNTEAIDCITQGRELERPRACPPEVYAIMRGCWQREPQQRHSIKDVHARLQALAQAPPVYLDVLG
# K562 [12] = assay: Antiproliferative activity against human K562 cells after 72 hrs by CellTiter-Glo assay; format: functional, cell-based; details: K562, 72 h
# Summary of the method: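 K562 leukemia cells exposed to increasing concentrations for 72 h; growth and viability read by CellTiter-Glo luminescence.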
# K562 [13] = assay: Inhibition of NAE in human K562 cells assessed as inhibition of NEDD8-cullin complex formation at 1 to 1000 nM after 24 hrs by immunoblotting; format: cell-based
# Summary of the method: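 K562 cells treated with increasing concentrations for 24 h, then harvested. Total cellular protein isolated and NEDD8–cullin conjugates detected by immunoblotting.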
compound,measurement,setting,value
CCCCCCNc1ncnc2c1ncn2[C@@H]1O[C@H](COS(N)(=O)=O)[C@@H](O)[C@H]1O,inhibition,Homo sapiens [1],Active
same,inhibition,[2],Active
same,inhibition,Homo sapiens [3],> 70%
same,inhibition,[4],Active
same,inhibition,[5],Active
same,Activity,[6],102%
same,Activity,[7],88.5%
same,Activity,[8],100%
same,Activity,[9],99.3%
same,Activity,[10],123%
same,Activity,[11],109%
same,EC50,K562 [12],160 nM
same,inhibition,K562 [13],Active
